One experiment deals with L1210. As to the kind of experiment: Antiproliferative activity was determined against murine leukemia cells (L1210). The class given is functional, cell-based. The settings on record: Mus musculus. A digest of the protocol: (§1)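 Cytostatic assay on proliferating cell cultures (human CEM, Molt4/C8; murine L1210, FM3A). IC50 is the compound concentration that inhibits cell proliferation by 50%.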

In the next experiment the test system is FM3A. As to the kind of experiment: Antiproliferative activity was determined against murine mammary carcinoma cells (FM3A). The class given is functional, cell-based. The settings on record: Mus musculus. A digest of the protocol:
as §1

In experiment [1] the test system is CCRF-CEM. Kind of experiment: Antiproliferative activity was determined against human T-lymphocyte cells-CEM. It counts as functional, cell-based. A digest of the protocol: as §1
For the next experiment, the system named is MOLT-4. Kind of experiment: Antiproliferative activity was determined against human T-lymphocyte cells -Molt4/C8. It counts as functional, cell-based. A digest of the protocol: as §1
Experiment [2] deals with Human immunodeficiency virus 2. Kind of experiment: Effective concentration against cytopathicity of HIV-2 strain (ROD) in CEM cell line. It counts as functional, organism-based. The following applies: Human immunodeficiency virus 2, CCRF-CEM. A digest of the protocol: (§2)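 HIV-1 or HIV-2 (ROD) infected CEM cell cultures. EC50 is the compound concentration that protects cells against virus-induced cytopathicity by 50%.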

Experiment [3] concerns Human immunodeficiency virus 1. As to the kind of experiment: Effective concentration against cytopathicity of HIV-1 strain (HTLV IIIB) in CEM cell line. The class given is functional, organism-based. The settings on record: Human immunodeficiency virus 1, CCRF-CEM. A digest of the protocol: as §2
For experiment [4], the system named is MT4. Kind of experiment: Effective dose against HIV-1 strain (HTLV IIIB) in infected MT-4 cell line. The class given is functional. The following applies: Homo sapiens, read-out: ED50 (the source's name).
The subject of experiment [5] is MT4. Kind of experiment: Cytotoxicity towards infected MT-4 cell line. The settings on record: Homo sapiens, read-out: CD50 (the source's name). The class given is functional.
Experiment [6] relates to MT4. As to the kind of experiment: Effective dose against HIV-1 strain (HTLV IIIB) in MT-4 cell line; Not active. The class given is functional, cell-based. The settings on record: Homo sapiens.
Experiment [7] has as its system Human immunodeficiency virus 1. As to the kind of experiment: Inhibitory activity against HIV-1 strain (HTLV IIIB) in MT-4 cell line. It counts as functional. The settings on record: Human immunodeficiency virus 1, MT4; read-out: ED50 (the source's name).
For a further experiment, the system named is MOLT-4 (Homo sapiens). Kind of experiment: Antiproliferative activity was determined against human T-lymphocyte cells -Molt4/C8.
The test system of another experiment is FM3A (Mus musculus). As to the kind of experiment: Antiproliferative activity was determined against murine mammary carcinoma cells (FM3A).
Experiment [8] relates to CCRF-CEM. As to the kind of experiment: Concentration required to lower intracellular dATP levels in CEM/SS cells. It counts as functional, Homo sapiens. A digest of the protocol:
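CEM/SS cells exposed for 24 h at 37 °C across a dose range, then counted. dATP was measured in methanolic cell extracts by an enzymatic assay, elongation of radiolabeled oligonucleotide primers annealed to complementary templates, expressed per million viable cells. IC(dATP-50) is the concentration that depletes intracellular dATP by 50%. Mean ± SD of at least two independent experiments.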

Experiment [9] relates to CCRF-CEM. As to the kind of experiment: Cytotoxicity was determined towards CEM/SS cells (MTT). It counts as functional. The following applies: Homo sapiens. In short, it runs like this: (§3)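 Cytotoxicity in CEM/SS cells measured by MTT read-out, reported as CC50.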
Experiment [10] deals with CCRF-CEM. Kind of experiment: Cytotoxicity was determined towards CEM/SS cells using MTT assay. The class given is functional. The following applies: Homo sapiens. In short, it runs like this:
as §3

Activity calls are given as the source filed them. No cut-off for these calls is given here. A value given as a limit tells only on which side of the number the result lay.

On to `C[C@H](Cn1cnc2c(N)ncnc21)OCP(=O)(O)O` [TENOFOVIR ANHYDROUS], for which the IC50 in the experiment with L1210, with FM3A, in the experiment with CCRF-CEM [1] and in the experiment on MOLT-4 was above 350 µM throughout. In addition, the EC50 came to 3 µM in experiment [2] and 4.2 µM in experiment [3].

As to `Cc1cn([C@H]2C[C@H](SS[C@H]3C[C@H](n4cc(C)c(O)nc4=O)O[C@@H]3CO)[C@@H](CO)O2)c(=O)nc1O`, the EC50 turned out to be 16 µM in the experiment on MT4 [4], 60 µM in experiment [2] and 50 µM in experiment [3]. The IC50 in the experiment on L1210 was above 390 µM; in the experiment on FM3A, above 390 µM; in the experiment on CCRF-CEM [1], above 390 µM; in the experiment on MOLT-4 it was 325 µM. The CC50 in the experiment with MT4 [5] came to 34 µM. The NA result in the experiment on MT4 [6] was “inactive”.

Take `Nc1ccn([C@H]2C[C@H](S)[C@@H](CO)O2)c(=O)n1`: the EC50 in experiment [7] was determined as 20 µM.

Turning to `Cc1cn([C@H]2C[C@H](S)[C@@H](CO)O2)c(=O)[nH]c1=O`, the IC50 in the experiment on MOLT-4 (Homo sapiens), in the experiment with L1210, in the experiment with CCRF-CEM [1] and in the experiment on FM3A (Mus musculus) was above 770 µM throughout. Further, the EC50 in [2] and in [3] was above 390 µM throughout.

`CCCSS[C@H]1C(O)[C@@H](CO)O[C@H]1n1ccc(N)nc1=O` (stereo partly drawn) showed an ICdATP-50 in the experiment on CCRF-CEM [8] of 50 µM.

Turning to `CSS[C@H]1C(O)[C@@H](CO)O[C@H]1n1ccc(=O)[nH]c1=O` (stereo partly drawn), the IC50 in the experiment on L1210 is 320 µM; with FM3A, above 650 µM; with CCRF-CEM [1], 160 µM; in the experiment on MOLT-4, 220 µM. The EC50 in experiment [2] and in experiment [3] was above 65 µM throughout.

For the compound `CSS[C@H]1C[C@H](n2cc(C)c(=O)[nH]c2=O)O[C@@H]1CO`, the IC50 stood at 37 µM in the experiment on L1210, 280 µM in the experiment on FM3A, 155 µM with CCRF-CEM [1] and 25 µM in the experiment on MOLT-4. The EC50 in [2] is 37 µM; in experiment [3], 10 µM. This compound came in with a CC50 in the experiment with CCRF-CEM [9] of 120 µM.

Consider `Nc1ccn([C@@H]2O[C@H](CO)C(O)[C@@H]2S)c(=O)n1` (stereo partly drawn), for which the IC50 in the experiment with L1210 was 670 µM; with FM3A, above 675 µM; in the experiment on CCRF-CEM [1], 305 µM; with MOLT-4, 650 µM. The EC50 in experiment [2] and in experiment [3] was above 340 µM throughout.

Take `Cc1cn([C@H]2C[C@H](N=[N+]=[N-])[C@@H](CO)O2)c(=O)[nH]c1=O` [ZIDOVUDINE]: the IC50 in the experiment on CCRF-CEM [1] and in the experiment on MOLT-4 was above 375 µM throughout. Also, in [3], the EC50 came to 0.004 µM.

Turning to `CSS[C@H]1C(O)[C@@H](CO)O[C@H]1n1ccc(N)nc1=O` (stereo partly drawn), the IC50 is 350 µM with L1210, above 650 µM with FM3A, 82 µM in the experiment with CCRF-CEM [1] and 255 µM in the experiment on MOLT-4. For the same compound, in the experiment with CCRF-CEM [10], the CC50 is 330 µM. This compound also came in with an ICdATP-50 in the experiment on CCRF-CEM [8] of 50 µM. In addition, the EC50 in experiment [2] and in experiment [3] was above 65 µM throughout.

Source of the values: ChEMBL document CHEMBL1145798, “Deoxyribonucleoside 2'- or 3'-mixed disulfides: prodrugs to target ribonucleotide reductase and/or to inhibit HIV reverse transcription” (J Med Chem, 2003).
